# Calls of active or inactive are those of the source. The rule behind the calls is not given here.
# Assays:
# [1] = Toxicity in CD-1 mouse assessed as effect on spontaneous activity by measuring decrease in locomotor activity at 3 mg/kg, ip measured at 30 mins post dose for 20 mins; type: organism-based; details: in vivo
# In short: (§1)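 Male CD-1 mice (20–22 g) were placed in the activity cage immediately after i.p. dosing. Distance travelled was recorded from 30 min post-dose over 20 min. Groups had 6–8 animals.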
# [2] = target: Histamine H3 receptor (Homo sapiens, UniProt Q9Y5N1); test: Displacement of [3H]N-alpha-methylhistamine from full length recombinant human H3R expressed in HEK293 cell membranes after 90 mins by beta scintillation counting method
# Histamine H3 receptor, sequence (Q9Y5N1 whole entry): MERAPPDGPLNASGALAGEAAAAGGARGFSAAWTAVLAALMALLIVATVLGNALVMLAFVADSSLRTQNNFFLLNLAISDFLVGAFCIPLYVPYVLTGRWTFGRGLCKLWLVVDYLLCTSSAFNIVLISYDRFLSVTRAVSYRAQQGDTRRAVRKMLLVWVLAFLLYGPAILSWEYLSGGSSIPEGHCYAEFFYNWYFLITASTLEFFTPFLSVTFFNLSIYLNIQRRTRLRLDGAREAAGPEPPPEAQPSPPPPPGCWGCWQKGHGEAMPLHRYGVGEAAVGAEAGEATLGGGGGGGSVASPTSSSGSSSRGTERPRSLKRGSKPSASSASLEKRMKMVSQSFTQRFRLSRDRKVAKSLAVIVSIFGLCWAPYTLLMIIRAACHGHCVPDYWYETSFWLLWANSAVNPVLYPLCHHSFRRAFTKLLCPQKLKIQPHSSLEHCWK
# In short: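 Frozen crude membranes from HEK-293 cells stably expressing full-length human H3R were incubated 90 min at RT with shaking, with [3H]Nα-methylhistamine (2 nM; KD 3.08 nM) and 5–11 concentrations of test compound between 0.01 nM and 10 μM. Nonspecific binding was defined with pitolisant 10 μM. Samples were filtered on PEI-treated GF/B filters and washed with ice-cold water. Ki was derived from IC50 by Cheng-Prusoff; ≥3 experiments, each in at least duplicate.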
# [3] = Toxicity in CD-1 mouse assessed as effect on spontaneous activity by measuring decrease in locomotor activity at 5 mg/kg, ip measured at 30 mins post dose for 20 mins; type: organism-based; details: in vivo; in short: as §1
# [4] = tested on: Rattus norvegicus; test: Protection against development of overweight in Wistar rat fed with palatable feed assessed as decrease in weight gain at 3 mg/kg, ip once daily for 14 days; type: functional, organism-based
# In short: (§2)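 Male Wistar rats (initial 160–180 g), housed in pairs, given palatable diet (peanuts, condensed milk, milk chocolate with hazelnuts, Greek cheese) and dosed i.p. once daily in the morning for 14 days in 1% Tween 80; controls were vehicle on palatable or standard diet. Food intake was recorded three times per week and body weight daily before dosing. Results are mean ± SEM, n = 6; two-way ANOVA with Bonferroni.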
# [5] = tested on: HepG2; test: Induction of phospholipidosis in human HepG2 cells assessed as increase in number of cellular lysosomes at 50 uM after 72 hrs by LYSO-ID Red and Hoechst 33342 staining based fluorescence microscopic method; type: cell-based; details: hepg2, 72 h
# [6] = tested on: HepG2; test: Cytotoxicity against human HepG2 cells assessed as decrease in cell viability at 1 uM by MTS assay relative to control; type: cell-based; details: hepg2, 1 µM
# In short: (§3)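 HepG2 hepatoma cells; viability read by MTS at 490 nm against untreated negative control. Doxorubicin and CCCP served as reference toxins. One-way ANOVA with Bonferroni.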
# [7] = tested on: HepG2; test: Cytotoxicity against human HepG2 cells assessed as decrease in cell viability at 10 uM by MTS assay relative to control; type: cell-based; details: hepg2, 10 µM
# In short: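 HepG2 human hepatoma cells (ATCC HB-8065) were exposed to the test compound at concentrations that included 10 and 100 μM. Viability was read by the MTS assay at 490 nm absorbance and expressed relative to an untreated negative control. Doxorubicin and CCCP served as reference toxins. Significance was tested by one-way ANOVA with Bonferroni's comparison test.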
# [8] = tested on: Rattus norvegicus; test: Protection against development of overweight in Wistar rat fed with palatable feed assessed as weight gain at 3 mg/kg, ip once daily for 14 days measured on day 14 during compound dosing relative to control; type: functional; in short: as §2
# [9] = tested on: Rattus norvegicus; test: Protection against development of overweight in Wistar rat fed with palatable feed assessed as weight gain at 3 mg/kg, ip once daily for 14 days measured on day 9 during compound dosing relative to control; type: functional; in short: as §2
# [10] = Toxicity in Wistar rat fed with palatable diet assessed as effect on spontaneous activity by measuring induction of hyperlocomotion at 3 mg/kg, ip for 13 days measured on day 1 and 13 at 24 hrs post dose; type: organism-based; details: in vivo
# In short: (§4)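 Wistar rats on palatable diet, housed in pairs in home cages, received daily i.p. dosing. Spontaneous activity was recorded by an RFID system for 24 h after dosing on days 1 and 13. Results are mean ± SEM, n = 6; multiple t-test.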
# [11] = tested on: Rattus norvegicus; test: Anorectic activity in Wistar rat fed with palatable diet assessed as reduction in amount of calories consumed at 3 mg/kg, ip once daily for 14 days; type: functional, organism-based; in short: as §2
# [12] = tested on: Rattus norvegicus; test: Protection against development of overweight in Wistar rat fed with preferantial feed assessed as decrease in weight gain at 3 mg/kg, ip once daily for 14 days measured daily during compound dosing; type: functional, organism-based; in short: as §2
# [13] = tested on: HepG2; test: Cytotoxicity against human HepG2 cells assessed as decrease in cell viability at 10 to 100 uM by MTS assay relative to control; type: cell-based; details: hepg2, 100 µM; in short: as §3
# [14] = tested on: Rattus norvegicus; test: Protection against hyperglycemia in Wistar rat fed with palatable feed assessed as decrease in plasma glucose level at 3 mg/kg, ip once daily for 14 days by spectrophotometric method; type: functional, organism-based
# In short: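 On day 15, plasma was taken from the left carotid artery 20 min after i.p. heparin (1000 j/rat) and thiopental (70 mg/kg b.w.), and peritoneal fat was weighed. Glucose was measured by an enzymatic colorimetric test read at 500 nm. Rats had been on palatable diet with daily i.p. dosing in 1% Tween 80 for 14 days.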
# [15] = tested on: Rattus norvegicus; test: Protection against development of overweight in Wistar rat fed with palatable feed assessed as decrease in peritoneal fat at 3 mg/kg, ip once daily for 14 days measured on day 15; type: functional, organism-based
# [16] = Toxicity in Wistar rat fed with palatable diet assessed as effect on spontaneous activity by measuring induction of sedation at 3 mg/kg, ip for 13 days measured on day 1 and 13 at 24 hrs post dose; type: organism-based; details: in vivo; in short: as §4
# [17] = tested on: Rattus norvegicus; test: Protection against development of overweight in Wistar rat fed with palatable feed assessed as decrease in weight gain at 1 mg/kg, ip once daily for 14 days measured daily during compound dosing; type: functional, organism-based; in short: as §2
# [18] = Metabolic stability in human liver microsomes assessed as parent compound remaining after 120 mins by UPLC analysis; type: ADME, Microsome; details: read-out: Stability
Ki [2] [nM],Structure (SMILES),also measured
5.2,CCC(=O)c1ccc(OCCCN2CCN(c3ccncc3)CC2)cc1,Activity [1]: Non-Toxic; Activity [3]: Toxic; Activity [4]: inactive
3700,CC(=O)c1ccc(OCCCCN2CCN(c3ccccn3)CC2)cc1,–
1630,CC(=O)c1ccc(OCCCCN2CCN(c3ncccn3)CC2)cc1,–
15.4,CCC(=O)c1ccc(OCCCCN2CCN(c3ccncc3)CC2)cc1,–
315,CC(=O)c1ccc(OCCCN2CCN(c3ccccn3)CC2)cc1,–
1440,CCC(=O)c1ccc(OCCCCN2CCN(c3ccccn3)CC2)cc1,–
499,CC(=O)c1ccc(OCCCN2CCN(c3cccnc3)CC2)cc1,–
–,CC(=O)N1CCN(c2ccc(OCC3COC(Cn4ccnc4)(c4ccc(Cl)cc4Cl)O3)cc2)CC1 (centres undefined) [KETOCONAZOLE],Activity [5]: Toxic
192,CCC(=O)c1ccc(OCCCN2CCN(c3cccnc3)CC2)cc1,–
–,COc1cccc2c1C(=O)c1c(O)c3c(c(O)c1C2=O)C[C@@](O)(C(=O)CO)C[C@@H]3O[C@H]1C[C@H](N)[C@H](O)[C@H](C)O1 [DOXORUBICIN],Activity [6]: > 50%
1390,CCC(=O)c1ccc(OCCCN2CCN(C(=O)C3CCCO3)CC2)cc1 (centres undefined),–
4890,CC(=O)c1ccc(OCCCN2CCN(C(=O)C3CCCO3)CC2)cc1 (centres undefined),–
2320,CC(=O)c1ccc(OCCCN2CCN(c3cnccn3)CC2)cc1,–
908,CC(=O)c1ccc(OCCCCN2CCN(c3cccnc3)CC2)cc1,–
377,CCC(=O)c1ccc(OCCCN2CCN(c3ccccn3)CC2)cc1,–
1720,CCC(=O)c1ccc(OCCCN2CCN(c3ncccn3)CC2)cc1,–
3390,CCC(=O)c1ccc(OCCCN2CCN(c3cnccn3)CC2)cc1,–
3630,CCC(=O)c1ccc(OCCCCN2CCN(c3ncccn3)CC2)cc1,–
–,N#CC(C#N)=NNc1cccc(Cl)c1 [CARBONYL CYANIDE M-CHLOROPHENYLHYDRAZONE],Activity [7]: > 50%
> 10000,CC(=O)c1ccc(OCCCCN2CCN(C(=O)C3CCCO3)CC2)cc1 (centres undefined),–
1390,CCC(=O)c1ccc(OCCCCN2CCN(c3cccnc3)CC2)cc1,–
10.2,CC(=O)c1ccc(OCCCN2CCN(c3ccncc3)CC2)cc1,Activity [1]: Non-Toxic; Activity [8]: 7.89%; Activity [9]: 8.64%; Activity [10]: Non-Toxic; Activity [11]: Active; Activity [12]: Active; Activity [13]: 10%; Activity [14]: Active; Activity [3]: Toxic; Activity [15]: Active; Activity [5]: Non-Toxic; Activity [16]: Non-Toxic; Activity [17]: inactive; remaining at 2 h [18]: 91.3%
4040,CCC(=O)c1ccc(OCCCCN2CCN(c3cnccn3)CC2)cc1,–
> 10000,CCC(=O)c1ccc(OCCCCN2CCN(C(=O)C3CCCO3)CC2)cc1 (centres undefined),–
2450,CC(=O)c1ccc(OCCCN2CCN(c3ncccn3)CC2)cc1,–
1230,CC(=O)c1ccc(OCCCCN2CCN(c3cnccn3)CC2)cc1,–
115,CC(=O)c1ccc(OCCCCN2CCN(c3ccncc3)CC2)cc1,–

# Source: ChEMBL document CHEMBL4382227, “Optimization and preclinical evaluation of novel histamine H3receptor ligands: Acetyl and propionyl phenoxyalkyl piperazine derivatives” (Bioorg Med Chem, 2018)
